# The source made the active and inactive calls. The rule behind the calls is not given here.
# Assays:
# [1] = target: T1, C-X-C chemokine receptor type 1 (Homo sapiens) (UniProt P25024); experiment: Binding affinity to CXCR1
# T1 sequence (whole entry): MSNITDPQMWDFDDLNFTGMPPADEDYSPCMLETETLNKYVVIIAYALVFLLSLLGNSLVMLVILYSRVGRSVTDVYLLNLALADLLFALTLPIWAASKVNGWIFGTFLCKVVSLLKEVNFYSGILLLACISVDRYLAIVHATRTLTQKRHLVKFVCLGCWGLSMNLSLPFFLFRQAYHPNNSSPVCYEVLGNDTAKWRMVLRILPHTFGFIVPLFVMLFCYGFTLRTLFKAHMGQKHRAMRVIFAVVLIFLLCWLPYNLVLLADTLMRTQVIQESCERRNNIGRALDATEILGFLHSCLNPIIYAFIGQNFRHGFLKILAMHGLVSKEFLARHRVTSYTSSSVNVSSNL
# [2] = target: T2, C-X-C chemokine receptor type 2 (Homo sapiens) (UniProt P25025); experiment: Binding affinity to CXCR2
# T2 sequence (whole entry): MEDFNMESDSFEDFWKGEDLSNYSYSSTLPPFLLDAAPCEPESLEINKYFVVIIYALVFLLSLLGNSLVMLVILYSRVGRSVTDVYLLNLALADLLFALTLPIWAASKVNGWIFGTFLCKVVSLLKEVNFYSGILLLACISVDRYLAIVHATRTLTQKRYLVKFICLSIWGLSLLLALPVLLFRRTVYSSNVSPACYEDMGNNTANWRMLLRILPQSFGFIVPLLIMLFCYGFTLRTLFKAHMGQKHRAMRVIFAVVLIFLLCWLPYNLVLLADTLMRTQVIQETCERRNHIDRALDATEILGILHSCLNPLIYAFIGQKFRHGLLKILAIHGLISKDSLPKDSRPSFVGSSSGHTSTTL
# [3] = Cytotoxicity against human neutrophils assessed as cell viability by ethidium bromide-fluorescein diacetate test; format: cell-based, Neutrophil; parameters: concentration or dose not given beside the values; conditions: read-out: Activity
# Method in brief: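 Neutrophils (2 × 10^6/mL) from healthy donor blood, incubated 2 h at 37 °C in CO2 atmosphere with compounds. Cells then stained with fluorescein diacetate/ethidium bromide in HBSS, 10 min at room temperature. Scored under UV dark-field: green = intact membrane (viable), red nucleus = necrotic; percentage viable cells.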
# Neutrophil [4] = experiment: Inhibition of chemotaxis in human neutrophils assessed as inhibition of IL8-induced migration by Boyden chamber assay; format: functional, cell-based
# Method in brief: (§1)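 Donor blood neutrophils (dextran sedimentation, Ficoll-Hypaque, hypotonic lysis; >97% pure), preincubated with compound 15 min at room temperature. 4 × 10^5 cells in upper compartment of blind-well chamber, 3 µm cellulose ester filter. Lower compartment: IL-8 10^-9 M, fMLP 10^-8 M or C5a 10^-9 M. Incubation 37 °C, 45 min. Leading-front distance read at ×400, five fields/filter, duplicates. Net migration = stimulated minus spontaneous. IC50 by nonlinear regression, mean of ≥3 experiments.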
# Neutrophil [5] = experiment: Inhibition of chemotaxis in human neutrophils assessed as inhibition of fMLP-induced migration by Boyden chamber assay; format: functional, cell-based; method in brief: as §1
# Neutrophil [6] = experiment: Inhibition of chemotaxis in human neutrophils assessed as inhibition of C5a-induced migration by Boyden chamber assay; format: functional, cell-based; method in brief: as §1
# Mus musculus [7] = experiment: Inhibition of chemotaxis in zymosan-induced peritonitis Swiss mouse model assessed as number of peritoneal cells per cavity at 50 mg/kg, po pretreated 1 hr before zymosan-challenge measured 4 hrs post inducer challenge (Rvb=31.5+/-1.2 million); format: functional
# Mus musculus [8] = experiment: Inhibition of chemotaxis in zymosan-induced peritonitis Swiss mouse model assessed as peritoneal protein concentration at 50 mg/kg, po pretreated 1 hr before zymosan-challenge measured 4 hrs post inducer challenge (Rvb=1961+/-[…]); format: functional
# Mus musculus [9] = experiment: Inhibition of chemotaxis in zymosan-induced peritonitis Swiss mouse model assessed as number of peritoneal granulocytes per cavity at 50 mg/kg, po pretreated 1 hr before zymosan-challenge measured 4 hrs post inducer challenge (Rvb=27.1+/-3.5 million); format: functional
# Mus musculus [10] = experiment: Inhibition of chemotaxis in zymosan-induced peritonitis Swiss mouse model assessed as number of peritoneal granulocytes per cavity at 3 mg/kg, po pretreated 1 hr before zymosan-challenge measured 4 hrs post inducer challenge (Rvb=27.1+/-3.5 million); format: functional
# Mus musculus [11] = experiment: Inhibition of chemotaxis in zymosan-induced peritonitis Swiss mouse model assessed as peritoneal protein concentration at 3 mg/kg, po pretreated 1 hr before zymosan-challenge measured 4 hrs post inducer challenge (Rvb=1961+/-160 µg/mL)
# Mus musculus [12] = experiment: Inhibition of chemotaxis in zymosan-induced peritonitis Swiss mouse model assessed as number of peritoneal cells per cavity at 3 mg/kg, po pretreated 1 hr before zymosan-challenge measured 4 hrs post inducer challenge (Rvb=31.5+/-1.2 million); format: functional
SMILES,IC50 (Neutrophil [4]) [nM],viability [3] [%],Activity (Neutrophil [5]),other results
COC(=O)c1c(NCCc2c[nH]c3ccccc23)n(-c2ccccc2)c(=S)n(-c2ccccc2)c1=O,29.6,≥ 94,inactive,
CCOC(=O)c1c(NCCNc2ccccc2)n(-c2ccccc2)c(=S)n(-c2ccccc2)c1=O,0.61,≥ 94,inactive,Activity [1]: inactive; Activity [2]: inactive
C[C@@H]1C[C@H]2[C@@H]3CCC4=CC(=O)C=C[C@]4(C)[C@@]3(F)[C@@H](O)C[C@]2(C)[C@@]1(O)C(=O)CO [DEXAMETHASONE],,,,Activity (Mus musculus [10]): 18.5 million; Activity (Mus musculus [11]): 1400 µg/mL; Activity (Mus musculus [12]): 22 million
COC(=O)c1c(NCCc2ccc(S(N)(=O)=O)cc2)n(-c2ccccc2)c(=S)n(-c2ccccc2)c1=O,10.8,≥ 94,inactive,
COC(=O)c1c(NCC(OC)OC)n(-c2ccccc2)c(=S)n(-c2ccccc2)c1=O,31.2,≥ 94,inactive,
CC(=O)c1c(N2CCN(C)CC2)n(-c2ccccc2)c(=S)n(-c2ccccc2)c1=O,14.8,≥ 94,inactive,
CC(=O)c1c(NCCN(C)C)n(-c2ccccc2)c(=S)n(-c2ccccc2)c1=O,6.86,≥ 94,inactive,
CC(C)OC(=O)c1c(NCCN(C)C)n(-c2ccccc2)c(=S)n(-c2ccccc2)c1=O,0.18,≥ 94,inactive,Activity (Neutrophil [6]): inactive
CCN(CC)CCNc1c(C(=O)OC(C)C)c(=O)n(-c2ccccc2)c(=S)n1-c1ccccc1,0.21,≥ 94,inactive,Activity (Neutrophil [6]): inactive

# Now from value to compound, other results behind:
IC50 (Neutrophil [4]) [nM],SMILES,viability [3] [%],Activity (Neutrophil [5]),other results
1.36,CCOC(=O)c1c(NCCOC)n(-c2ccccc2)c(=S)n(-c2ccccc2)c1=O,≥ 94,inactive,Activity [1]: inactive; Activity [2]: inactive
0.02,CCOC(=O)c1c(NCCN(CC)CC)n(-c2ccccc2)c(=S)n(-c2ccccc2)c1=O,≥ 94,inactive,Activity [1]: inactive; Activity [2]: inactive; Activity (Neutrophil [6]): inactive; Activity (Mus musculus [7]): 23.8 million; Activity (Mus musculus [8]): 1520 µg/mL; Activity (Mus musculus [9]): 17.7 million
3.32,COC(=O)c1c(NCCN(C)C)n(-c2ccccc2)c(=S)n(-c2ccccc2)c1=O,≥ 94,inactive,
172,CCOC(=O)c1c(NCCN2CCOCC2)n(-c2ccccc2)c(=S)n(-c2ccccc2)c1=O,≥ 94,inactive,
0.49,CCOC(=O)c1c(NCCc2ccccn2)n(-c2ccccc2)c(=S)n(-c2ccccc2)c1=O,≥ 94,inactive,Activity [1]: inactive; Activity [2]: inactive
3.89,CCOC(=O)c1c(NCCCN(C)C)n(-c2ccccc2)c(=S)n(-c2ccccc2)c1=O,≥ 94,inactive,
1.61,CCOC(=O)c1c(NCCC2CCCN2C)n(-c2ccccc2)c(=S)n(-c2ccccc2)c1=O (stereo unspecified),≥ 94,inactive,Activity [1]: inactive; Activity [2]: inactive
0.1,CCOC(=O)c1c(NCCN(C)C)n(-c2ccccc2)c(=S)n(-c2ccccc2)c1=O,≥ 94,inactive,Activity (Neutrophil [6]): inactive
85.4,CCOC(=O)c1c(NCCN2CCCCC2)n(-c2ccccc2)c(=S)n(-c2ccccc2)c1=O,≥ 94,inactive,
